Published values of several laboratories.
Lines come from different studies, so protocols differ.
Target: Serine/threonine-protein kinase PLK2 (PLK2, Homo sapiens, UniProt Q9NYY3)

The remaining binding of `COc1ncc2cc3ccccc3nc2c1C#N` is reported as 45% (cell-free assay, competition with immobilised ligand; 5 µM).
The remaining binding of `Cc1c(NC(=O)c2cc(C(N)=O)nc3cc(F)ccc23)c(C(F)(F)F)nn1Cc1ccc(C(C)(C)C)cc1` is reported as 100% (cell-free assay, competition with immobilised ligand; 1 µM).
With `CN(C)c1nccc(-c2cnn3ncccc23)n1` the remaining binding was 100% (binding; 1 µM).
With `C[C@@H]1CN(c2cc(-c3nn(C)c4ccc(OC5(C)CC5)cc34)ncn2)C[C@H](C)O1` the remaining binding was 68% (cell-free assay, competition with immobilised ligand; 1 µM).
For `CN(CCCC(F)(F)F)c1nccc(-c2cnn3ncccc23)n1`, the remaining binding was 99% (binding; 1 µM).
For `CCC(=O)N[C@H]1CC[C@@H](C(=O)N(C)c2ccc(-c3nc4ccccc4o3)cc2)C1`, the remaining binding was 96% (cell-free assay, competition with immobilised ligand; 1 µM).
The remaining binding of `O=C(Nc1c[nH]nc1C(=O)NC1CCNCC1)c1cc(F)cc(F)c1` is reported as 92% (binding, competition with immobilised ligand; 1 µM).
For `c1cncc(-c2cccc(Nc3nccc(NC4CCCCC4)n3)c2)c1`, the remaining binding was 100% (binding, competition with immobilised ligand; 10 µM).
`N#Cc1ccc(Nc2ccc3[nH]c(=O)[nH]c3c2)c(Cl)c1` gave a remaining binding of 86% (cell-free assay, competition with immobilised ligand; 1 µM).
For `Cc1cnn2ncc(-c3ccnc(N(C)C)n3)c2c1`, the remaining binding was 94% (binding; 1 µM).
`Nc1ncc2c(n1)-c1c([nH]c3ccc(C#CC4CC4)cc13)CCCC2` gave a remaining binding of 91% (binding, competition with immobilised ligand; 1 µM).
For `NS(=O)(=O)c1cc(NC(=O)C2(c3ccccc3Cl)CC2)ccc1Oc1cccc(Cl)c1`, the remaining binding was 84% (cell-free assay, competition with immobilised ligand; 1 µM).
The remaining binding of `CN(c1nccc(-c2cnn3ncccc23)n1)C1CC1` is reported as 88% (binding; 1 µM).
With `O=C(c1ccc(Nc2ncc(Cl)c(-c3cc4ccccc4s3)n2)cc1)N1CCC(N2CCCC2)CC1` the remaining binding was 68% (binding, competition with immobilised ligand; 1 µM).
The remaining binding of `COc1cnc(Nc2cccc(S(N)(=O)=O)c2)nc1N1CCN(c2ccccc2)CC1` is reported as 94% (binding, competition with immobilised ligand; 1 µM).
With `O=C(NCCCN1CCOCC1)c1ccc(Nc2nccc(-c3cc4ccccc4s3)n2)cc1` the remaining binding was 44% (binding, competition with immobilised ligand; 1 µM).
With `C[C@@H]1CCN(c2nccc(-c3cnn4ncccc34)n2)C1` the remaining binding was 88% (binding; 1 µM).
`O=C(c1ccc(Nc2ncc(Cl)c(-c3ccc(Cl)s3)n2)cc1)N1CCC(N2CCCC2)CC1` gave a remaining binding of 47% (binding, competition with immobilised ligand; 1 µM).
With `Cc1nc(C2CCN(C(=O)c3ccc(OC(F)(F)F)cc3N)CC2)c2ncc(N3CCN(C)CC3)cc2n1` the remaining binding was 74% (cell-free assay, competition with immobilised ligand; 1 µM).
`c1cnn2ncc(-c3ccnc(N4CCC45COC5)n3)c2c1` has a remaining binding of 87% (binding; 1 µM).
